ChEMBL document CHEMBL1125037, “Synthesis and antihypertensive activity of 4-(1,2-dihydro-2-oxo-1-pyridyl)-2H-1-benzopyrans and related compounds, new potassium channel activators” (1990)

test system: Rattus norvegicus; test: Antihypertensive effect after 1 mg/kg (po) administration in conscious spontaneously hypertensive rat (over a time period of 0-210 min).; type: functional, organism-based; design: dose 1 mg/kg
Procedure, shortened: (§1)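 Male Okamoto-strain SHR (280-330 g, blood pressure >180 mmHg), conscious and unrestrained, given 1 mg/kg orally as a screening dose. Mean arterial pressure was recorded directly and continuously via an aortic catheter from 1 h before to 3.5 h after dosing. The effect is the mean of the maximum individual changes over 3.5 h; N ≥ 3.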

SMILES | Max fall in blood pressure
CC1(C)Oc2ccc(C#N)cc2[C@@H](n2cc(C(=O)O)ccc2=O)[C@@H]1O | Not significant
CC1(C)Oc2ccc(C#N)cc2C(n2ccc(=O)[nH]c2=O)[C@@H]1O (some centres undefined) | Not significant
CC1(C)C=C(n2ccc(OCc3ccccc3)cc2=O)c2cc(C#N)ccc2O1 | Not significant
CC1(C)Oc2ccc(C(=N)S)cc2[C@@H](n2ccccc2=O)[C@@H]1O | Not significant
COC(=O)c1ccc2c(c1)C(n1ccccc1=O)C(=O)C(C)(C)O2 (centres undefined) | Not significant
CC1(C)Oc2ccc(C=O)cc2[C@@H](n2ccccc2=O)[C@@H]1O | Not significant
CC1(C)C=C(n2cc(Cl)c(=O)c(Cl)c2)c2cc(C#N)ccc2O1 | Not significant
O=c1ccccn1[C@@H]1c2cc([N+](=O)[O-])ccc2OC2(CCCC2)[C@H]1O | Not significant
N#Cc1ccc2c(c1)C(n1ccccc1=O)=CC1(CCCCC1)O2 | Not significant
N#Cc1ccc2c(c1)[C@@H](n1ccccc1=O)[C@H](O)C1(CCCCC1)O2 | Not significant
CC1(C)Oc2ccc(C#N)cc2[C@@H](N2CCC/C2=N\C(=O)c2ccncc2)[C@@H]1O | Not significant
CC1(C)Oc2ccc(C#N)cc2[C@@H](N2CCCCC2=N)[C@@H]1O | Not significant
CC1(C)Oc2ccc(NC(=N)S)cc2C(N2CCCC2=O)[C@@H]1O (some centres undefined) | Not significant
CC1(C)Oc2ccc(/C=C/c3ccc(C#N)cc3)cc2[C@@H](n2ccccc2=O)[C@@H]1O | Not significant
Cc1csc(-c2ccc3c(c2)C(N2CCCC2=O)[C@H](O)C(C)(C)O3)n1 (some centres undefined) | Not significant
CCOc1ccn([C@@H]2c3cc(C#N)ccc3OC(C)(C)[C@H]2O)c(=O)c1 | Not significant
CC1(C)Oc2ccc(C#N)cc2C(N2CCC(=O)CC2)[C@@H]1O (some centres undefined) | Not significant
CC1(C)C=C(n2ccccc2=O)c2cc(C(N)=O)ccc2O1 | Not significant
CC1(C)Oc2ccc(-c3nc4ccc[nH]c-4n3)cc2C(N2CCCC2=O)[C@@H]1O (some centres undefined) | Not significant
CC1(C)Oc2ccc(C#N)cc2[C@@H](n2cc(Cl)cc(Cl)c2=O)[C@@H]1O | Not significant
CC1(C)Oc2ccc(-c3nc4cc[nH]cc-4n3)cc2C(N2CCCC2=O)[C@@H]1O (some centres undefined) | Not significant
CC1(C)C=C(n2cc(Cl)cc(Cl)c2=O)c2cc(C#N)ccc2O1 | Not significant
CC1(C)Oc2ccc(C#N)cc2C(n2cc(Cl)c(=O)c(Cl)c2)[C@@H]1O (some centres undefined) | Not significant
O=c1ccccn1C1=CC2(CCCC2)Oc2ccc([N+](=O)[O-])cc21 | Not significant
CC1(C)Oc2ccc(/N=C/c3ccc(C#N)cc3)cc2C(N2CCCC2=O)[C@@H]1O (some centres undefined) | Not significant

SMILES | Max fall in blood pressure
CCOC(=O)c1ccc2c(c1)[C@@H](n1ccccc1=O)[C@H](O)C(C)(C)O2 | Not significant
CC1(C)Oc2ccc(/N=C/c3ccc(Cl)cc3Cl)cc2C(N2CCCC2=O)[C@@H]1O (some centres undefined) | Not significant
CC(=O)Oc1cccn([C@@H]2c3cc(C#N)ccc3OC(C)(C)[C@H]2O)c1=O | Not significant
N#Cc1ccc2c(c1)[C@@H](n1ccccc1=O)[C@H](O)C1(CCCC1)O2 | Not significant
CC1(C)Oc2ccc(C#N)cc2[C@@H](n2cc(Br)cc(Br)c2=O)[C@@H]1O | Not significant
CC1(C)Oc2ccc(C(N)=O)cc2[C@]2(n3ccccc3=O)O[C@H]12 | Not significant
CC1(C)Oc2ccc([N+](=O)[O-])cc2[C@@H](N2CCCC2=N)[C@@H]1O | Not significant
CC1(C)Oc2ccc(C#N)cc2[C@@H](n2cccc([N+](=O)[O-])c2=O)[C@@H]1O | Not significant
CC1(C)Oc2ccc(-c3nn[nH]n3)cc2C(N2CCCC2=O)[C@@H]1O (some centres undefined) | Not significant
CC(=O)Nc1ccc(=O)n([C@@H]2c3cc(C#N)ccc3OC(C)(C)[C@H]2O)c1 | Not significant
CC1(C)Oc2ccc(Br)cc2[C@@H](n2ccccc2=O)[C@@H]1O | Not significant
CC1(C)C=C(n2ccccc2=O)c2cc(-c3ccncc3)ccc2O1 | Not significant
CC1(C)C=C(n2ccc3ccccc3c2=O)c2cc(C#N)ccc2O1 | Not significant
CC(=O)Nc1ccc(=O)n(C2=CC(C)(C)Oc3ccc(C#N)cc32)c1 | Not significant
CC1(C)Oc2ccc(C#N)cc2[C@@H](n2cccc(N)c2=O)[C@@H]1O | Not significant
CC1(C)Oc2ccc(-c3nc4ccccc4[nH]3)cc2C(N2CCCC2=O)[C@@H]1O (some centres undefined) | Not significant
CC1(C)Oc2ccc(C3=NCCN3)cc2C(N2CCCC2=O)[C@@H]1O (some centres undefined) | Not significant
CN(C)c1cccn([C@@H]2c3cc(C#N)ccc3OC(C)(C)[C@H]2O)c1=O | Not significant
CC1(C)C=C(n2cc(Br)cc(Br)c2=O)c2cc(C#N)ccc2O1 | Not significant
O=c1ccccn1[C@@H]1c2cc([N+](=O)[O-])ccc2OC2(CCCCC2)[C@H]1O | Not significant
CC1(C)Oc2ccc(C#N)cc2[C@@H](n2ccc(OCc3ccccc3)cc2=O)[C@@H]1O | Not significant
Cc1coc(-c2ccc3c(c2)C(N2CCCC2=O)[C@H](O)C(C)(C)O3)n1 (some centres undefined) | Not significant
COc1cccn([C@@H]2c3cc(C#N)ccc3OC(C)(C)[C@H]2O)c1=O | Not significant
Cc1csc(Nc2ccc3c(c2)C(N2CCCC2=O)[C@H](O)C(C)(C)O3)n1 (some centres undefined) | Not significant
CC1(C)CC(n2ccc(=O)cc2)c2cc(C#N)ccc2O1 (centres undefined) | Not significant

test system: Rattus norvegicus; test: Antihypertensive effect after 1 mg/kg (po) administration in conscious spontaneously hypertensive rat (over a time period of 0-210 minutes).; type: functional; procedure, shortened: as §1

SMILES | Max fall in blood pressure
CC1(C)Oc2ccc(C(=N)S)cc2C(N2CCCC2=O)[C@@H]1O (some centres undefined) | 22 mmHg
CC1(C)Oc2ccc(C#N)cc2C(n2cccnc2=O)[C@@H]1O (some centres undefined) | 20 mmHg
CC1(C)Oc2ccc(C#N)cc2[C@@H](n2cc(N)ccc2=O)[C@@H]1O | 34 mmHg
CC1(C)C=C(n2ccccc2=O)c2cc(C=O)ccc2O1 | 35 mmHg
CC1(C)Oc2ccc(C#N)cc2C(n2ccc(=O)cc2)[C@@H]1O (some centres undefined) | 21 mmHg
CC1(C)Oc2ccc(C#N)cc2[C@H](n2ccccc2=O)[C@@H]1O | 26 mmHg
CC(=O)c1ccc2c(c1)[C@@H](n1ccccc1=O)[C@H](O)C(C)(C)O2 | 38 mmHg
CC(=O)Nc1cccn([C@@H]2c3cc(C#N)ccc3OC(C)(C)[C@H]2O)c1=O | 22 mmHg
COC(=O)c1ccc2c(c1)[C@@H](n1ccccc1=O)[C@H](O)C(C)(C)O2 | 49 mmHg
CC1(C)C=C(n2ccc(=O)[nH]c2=O)c2cc(C#N)ccc2O1 | 23 mmHg
CC1(C)C=C(n2ccccc2=O)c2cc(C(=N)S)ccc2O1 | 23 mmHg
CC1(C)Oc2ccc(C#N)cc2C(n2ccccc2=O)C1=O (centres undefined) | 20 mmHg
CC1(C)Oc2ccc(C#N)cc2C(N2CCCCS2(=O)=O)[C@@H]1O (some centres undefined) | 30 mmHg
CC1(C)Oc2ccc(C#N)cc2C(n2ccc(=O)nc2)[C@@H]1O (some centres undefined) | 18 mmHg
CC1(C)C=C(n2cc([N+](=O)[O-])ccc2=O)c2cc(C#N)ccc2O1 | 27 mmHg
CC1(C)Oc2ccc(/C=C/C#N)cc2[C@@H](n2ccccc2=O)[C@@H]1O | 25 mmHg
CC1(C)Oc2ccc(-c3ccncc3)cc2C(N2CCCC2=O)[C@@H]1O (some centres undefined) | 20 mmHg

SMILES | Max fall in blood pressure
CC1(C)C=C(N2CCCCS2(=O)=O)c2cc(C#N)ccc2O1 | 25 mmHg
CC1(C)C=C(n2ncccc2=O)c2cc(C#N)ccc2O1 | 23 mmHg
CCOC(=O)c1ccc(=O)n(C2c3cc(C#N)ccc3OC(C)(C)[C@H]2O)n1 (some centres undefined) | 24 mmHg
O=c1ccccn1C1=CC2(CCCCC2)Oc2ccc([N+](=O)[O-])cc21 | 22 mmHg
CC1(C)Oc2ccc(-c3ccncc3)cc2[C@@H](n2ccccc2=O)[C@@H]1O | 24 mmHg
CC1(C)C=C(n2cc(Cl)ccc2=O)c2cc(C#N)ccc2O1 | 23 mmHg
CC1(C)Oc2ccc(/N=C/c3ccc([N+](=O)[O-])cc3)cc2C(N2CCCC2=O)[C@@H]1O (some centres undefined) | 26 mmHg
COC1=C(n2ccccc2=O)c2cc(C#N)ccc2OC1(C)C | 22 mmHg
CC1(C)C=C(n2ccc(=O)cc2)c2cc(C#N)ccc2O1 | 48 mmHg
CC1(C)Oc2ccc(C#N)cc2[C@@H](n2cccc(C(=O)O)c2=O)[C@@H]1O | 24 mmHg
CC(=O)OC1=C(n2ccccc2=O)c2cc(C#N)ccc2OC1(C)C | 21 mmHg
CC1(C)Oc2ccc(C#N)cc2[C@@H](n2cc([N+](=O)[O-])ccc2=O)[C@@H]1O | 23 mmHg
CC1(C)Oc2ccc(C#N)cc2[C@@H](n2cc(Cl)ccc2=O)[C@@H]1O | 37 mmHg
CC1(C)Oc2ccc(C#N)cc2C(n2ncc3ccccc3c2=O)[C@@H]1O (some centres undefined) | 38 mmHg
CC1(C)Oc2ccc(C#N)cc2C(n2cnccc2=O)[C@@H]1O (some centres undefined) | 19 mmHg
N#Cc1ccc2c(c1)C(n1ccccc1=O)=CC1(CCCC1)O2 | 26 mmHg
CC1(C)Oc2ccc(C#N)cc2C(n2ccc3ccccc3c2=O)[C@@H]1O (some centres undefined) | 24 mmHg
